In ChEMBL document CHEMBL1148329, “Synthesis and structure-activity studies on N-[5-(1H-imidazol-4-yl)-5,6,7,8-tetrahydro-1-naphthalenyl]methanesulfonamide, an imidazole-containing alpha(1A)-adrenoceptor agonist” (J Med Chem, 2004):

Assays:
[1] = target: T1, Alpha-1A adrenergic receptor (Oryctolagus cuniculus) (UniProt O02824); experiment: Efficacy relative to phenylephrine (PE) to constrict tissue containing the alpha-1A adrenergic receptor in rabbit urethra; assay type: functional, tissue-based
T1 sequence (whole entry): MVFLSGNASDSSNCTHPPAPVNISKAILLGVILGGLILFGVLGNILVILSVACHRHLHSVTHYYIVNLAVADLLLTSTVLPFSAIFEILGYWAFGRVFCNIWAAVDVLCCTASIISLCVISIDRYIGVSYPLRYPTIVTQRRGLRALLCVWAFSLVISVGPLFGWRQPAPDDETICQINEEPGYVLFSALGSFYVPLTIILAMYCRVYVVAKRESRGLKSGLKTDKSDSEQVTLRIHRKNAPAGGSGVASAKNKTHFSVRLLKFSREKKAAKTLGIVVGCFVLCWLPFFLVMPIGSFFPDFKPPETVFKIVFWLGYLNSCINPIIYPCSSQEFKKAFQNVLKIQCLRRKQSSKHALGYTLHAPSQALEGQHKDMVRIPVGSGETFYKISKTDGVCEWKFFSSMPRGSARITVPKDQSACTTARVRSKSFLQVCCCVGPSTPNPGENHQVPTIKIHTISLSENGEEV
Method in brief: (§1)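 α1-agonist dose–response curves in isolated tissue: rabbit urethra (α1A), rat spleen (α1B), rat aorta (α1D). Agonist potency and efficacy read from the concentration–response curves.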

Canis familiaris [2] = experiment: Uroselectivity was determined by measuring effective dose required for 20 mmHg increase of mean arterial pressure (MAP) in vivo in dog; assay type: functional, Canis lupus familiaris, Artery
Method in brief: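 Dog model recording intraurethral pressure (IUP) and mean arterial pressure (MAP) simultaneously. Increasing iv doses given, maximal effect of each dose taken. Doses giving a 5 mmHg rise in IUP (ED Δ5) or 20 mmHg rise in MAP (ED Δ20) were calculated, in nmol/kg ± SEM, n ≥ 4 (2 or 3 where footnoted).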

[3] = target: T2, Alpha-2A adrenergic receptor (Rattus norvegicus) (UniProt P22909); experiment: Efficacy relative to clonidine to constrict tissue containing the alpha-2A adrenergic receptor in rat prostatic vas deferens
T2 sequence (whole entry): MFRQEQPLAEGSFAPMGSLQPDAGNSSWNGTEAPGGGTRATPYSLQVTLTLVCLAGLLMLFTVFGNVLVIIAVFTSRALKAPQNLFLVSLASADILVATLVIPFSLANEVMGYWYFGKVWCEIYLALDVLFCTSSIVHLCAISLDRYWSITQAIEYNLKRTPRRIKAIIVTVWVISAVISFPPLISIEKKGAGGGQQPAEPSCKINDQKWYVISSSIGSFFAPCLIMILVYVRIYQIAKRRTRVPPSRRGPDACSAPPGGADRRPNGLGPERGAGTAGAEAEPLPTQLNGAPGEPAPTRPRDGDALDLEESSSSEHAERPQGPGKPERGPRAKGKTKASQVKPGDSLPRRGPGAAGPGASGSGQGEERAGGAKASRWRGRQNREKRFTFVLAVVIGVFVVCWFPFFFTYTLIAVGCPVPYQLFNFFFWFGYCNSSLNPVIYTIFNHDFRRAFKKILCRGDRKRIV

[4] = target: T3, Alpha-1A adrenergic receptor (Rattus norvegicus, UniProt P43140); experiment: In vitro binding affinity towards alpha-1A adrenergic receptor of rat submaxillary gland in radioligand binding assay
T3 sequence (P43140 whole entry): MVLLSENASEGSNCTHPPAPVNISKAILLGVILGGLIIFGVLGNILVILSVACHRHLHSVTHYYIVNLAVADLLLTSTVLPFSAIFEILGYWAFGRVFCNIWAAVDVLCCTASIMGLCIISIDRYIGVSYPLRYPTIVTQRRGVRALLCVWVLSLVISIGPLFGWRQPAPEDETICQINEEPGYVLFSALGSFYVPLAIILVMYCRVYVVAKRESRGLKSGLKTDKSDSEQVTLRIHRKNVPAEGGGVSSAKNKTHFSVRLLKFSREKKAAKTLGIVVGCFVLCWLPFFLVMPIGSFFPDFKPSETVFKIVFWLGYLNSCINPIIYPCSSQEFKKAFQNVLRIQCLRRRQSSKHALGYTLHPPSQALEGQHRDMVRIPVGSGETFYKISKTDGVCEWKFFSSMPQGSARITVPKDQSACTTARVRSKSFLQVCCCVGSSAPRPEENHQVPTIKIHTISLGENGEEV
Method in brief: (§2)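 Radioligand binding at α1 subtypes: α1A from rat submaxillary gland, α1B hamster clone, α1D rat clone. Run essentially per an earlier method.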

[5] = target: T4, Alpha-1B adrenergic receptor (Mesocricetus auratus, UniProt P18841); experiment: In vitro binding affinity towards alpha-1B adrenergic receptor of hamster clone in radioligand binding assay; assay type: single protein; method in brief: as §2
T4 sequence (P18841 whole entry): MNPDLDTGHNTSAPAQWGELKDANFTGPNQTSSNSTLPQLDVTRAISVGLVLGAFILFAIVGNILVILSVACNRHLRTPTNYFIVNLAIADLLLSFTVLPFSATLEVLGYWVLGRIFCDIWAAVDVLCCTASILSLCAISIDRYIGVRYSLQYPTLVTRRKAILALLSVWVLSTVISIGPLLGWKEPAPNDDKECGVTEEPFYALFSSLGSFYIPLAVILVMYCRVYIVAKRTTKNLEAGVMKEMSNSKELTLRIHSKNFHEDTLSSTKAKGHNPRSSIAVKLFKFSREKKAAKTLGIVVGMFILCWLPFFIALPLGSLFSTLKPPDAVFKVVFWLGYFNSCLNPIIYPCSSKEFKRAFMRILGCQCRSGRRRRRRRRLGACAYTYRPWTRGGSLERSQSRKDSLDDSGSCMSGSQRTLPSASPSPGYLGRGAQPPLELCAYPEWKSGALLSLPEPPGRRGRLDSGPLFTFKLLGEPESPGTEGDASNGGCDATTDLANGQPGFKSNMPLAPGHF

[6] = target: Alpha adrenergic receptor 1A and 1D (Rattus norvegicus) (UniProt P23944+P43140); experiment: Selectivity is ratio of pKi (binding affinity) of Alpha-1D to that of alpha1A; assay type: protein assay
[7] = target: T5, Alpha-1D adrenergic receptor (Rattus norvegicus, UniProt P23944); experiment: In vitro binding affinity towards alpha-1D adrenergic receptor of rat clone in radioligand binding assay; method in brief: as §2
T5 sequence (P23944 whole entry): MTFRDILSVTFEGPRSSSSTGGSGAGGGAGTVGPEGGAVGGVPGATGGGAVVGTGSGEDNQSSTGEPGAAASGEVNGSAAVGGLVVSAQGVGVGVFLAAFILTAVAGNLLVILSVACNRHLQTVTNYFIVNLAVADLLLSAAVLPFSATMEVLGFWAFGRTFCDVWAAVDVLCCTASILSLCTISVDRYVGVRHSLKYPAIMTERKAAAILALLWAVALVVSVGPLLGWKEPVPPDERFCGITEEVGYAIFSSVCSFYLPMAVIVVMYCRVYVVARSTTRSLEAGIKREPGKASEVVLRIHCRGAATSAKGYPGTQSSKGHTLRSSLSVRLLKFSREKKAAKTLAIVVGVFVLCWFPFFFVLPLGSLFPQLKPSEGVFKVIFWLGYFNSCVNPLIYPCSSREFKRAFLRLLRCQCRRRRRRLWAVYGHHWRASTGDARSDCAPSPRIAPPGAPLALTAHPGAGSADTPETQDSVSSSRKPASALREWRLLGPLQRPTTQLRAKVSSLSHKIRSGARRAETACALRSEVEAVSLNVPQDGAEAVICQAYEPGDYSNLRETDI

[8] = target: Alpha adrenergic receptor 1A and 1B (Rattus norvegicus) (UniProt P15823+P43140); experiment: Selectivity is ratio of pKi (binding affinity) of alpha-1B receptor to that of alpha-1A receptor.; assay type: protein assay
[9] = target: T1, Alpha-1A adrenergic receptor (Oryctolagus cuniculus); experiment: Functional agonism of the compounds to constrict tissue containing the alpha-1A adrenergic receptor in rabbit urethra; assay type: tissue-based; method in brief: as §1
Canis familiaris [10] = species: Canis familiaris; experiment: Ratio of MAP ED delta20 to that of IUP ED delta5

Alpha adrenergic receptor 1A and 1B (Rattus norvegicus), sequence (P15823 whole entry, looked up, one chain of several): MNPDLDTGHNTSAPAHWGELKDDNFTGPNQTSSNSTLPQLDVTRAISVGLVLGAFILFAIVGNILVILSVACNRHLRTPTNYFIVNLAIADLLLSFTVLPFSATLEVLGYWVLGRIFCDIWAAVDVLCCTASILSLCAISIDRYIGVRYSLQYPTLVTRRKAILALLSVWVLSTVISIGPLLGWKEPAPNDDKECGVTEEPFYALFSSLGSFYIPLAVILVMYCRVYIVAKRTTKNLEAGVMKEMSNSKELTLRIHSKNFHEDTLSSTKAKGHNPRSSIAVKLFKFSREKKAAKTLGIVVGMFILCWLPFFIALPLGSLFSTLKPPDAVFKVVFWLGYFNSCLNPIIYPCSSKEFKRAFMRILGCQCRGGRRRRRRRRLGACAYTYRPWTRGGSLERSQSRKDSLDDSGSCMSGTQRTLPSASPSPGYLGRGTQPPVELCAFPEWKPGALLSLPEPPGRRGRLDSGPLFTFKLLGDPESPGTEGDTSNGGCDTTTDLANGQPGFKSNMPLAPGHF

Compound | Efficacy [1] [%] | ED delta20 (Canis familiaris [2]) [nM/kg] | Efficacy [3] [%] | Ki [4] [µM] | Ki [5] [µM] | Selectivity [6] | Ki [7] [µM] | Selectivity [8] | pD2 [9] | Ratio (Canis familiaris [10])
CS(=O)(=O)Nc1cccc2c1CCC[C@H]2c1c[nH]cn1 | 84 | 48.7 | 29 | – | – | – | – | – | – | –
CCCS(=O)(=O)Nc1cccc2c1CCCC2c1c[nH]cn1 (stereo not given) | – | – | – | 1.7 | > 10 | > 6 | > 10 | > 6 | – | –
CCS(=O)(=O)Nc1cccc2c1CCCC2c1c[nH]c(C)n1 (stereo not given) | – | – | – | – | > 10 | > 10 | > 10 | > 10 | – | –
CC(C)S(=O)(=O)Nc1cccc2c1CCCC2c1c[nH]cn1 (stereo not given) | 74 | – | – | 1.15 | > 10 | 2 | 2.04 | > 9 | 5.17 | –
CCS(=O)(=O)Nc1cccc2c1SCCC2c1c[nH]cn1 (stereo not given) | – | – | – | – | > 10 | 10 | > 10 | 10 | – | –
CS(=O)(=O)Nc1cccc2c1CCCCC2c1c[nH]cn1 (stereo not given) | 17 | – | – | – | – | 2 | – | > 7 | 4.72 | –
CCS(=O)(=O)Nc1cccc(Sc2c[nH]cn2)c1 | – | – | – | > 10 | > 10 | – | > 10 | – | – | –
CCS(=O)(=O)Nc1cccc(-c2c[nH]cn2)c1 | – | – | – | > 10 | > 10 | – | > 10 | – | – | –
Cc1ccc(NS(C)(=O)=O)c2c1C(c1c[nH]cn1)CCC2 (stereo not given) | 35 | – | – | – | > 10 | 7 | – | > 26 | 4.4 | –
CS(=O)(=O)Nc1ccc(O)c2c1CCCC2c1c[nH]cn1 (stereo not given) | 34 | – | – | – | > 10 | > 14 | > 10 | > 14 | 4.61 | –
CCS(=O)(=O)Nc1cccc2c1CCCC2(O)c1c[nH]cn1 (stereo not given) | – | – | – | > 10 | > 10 | 1 | > 10 | 1 | – | –
CS(=O)(=O)Nc1ccc(Cl)c2c1CCCC2c1c[nH]cn1 (stereo not given) | 41 | – | – | – | > 10 | 6 | – | > 20 | 4.35 | –
CCS(=O)(=O)Nc1cccc(S(=O)(=O)c2c[nH]cn2)c1 | – | – | – | > 10 | > 10 | – | > 10 | – | – | –
CCS(=O)(=O)Nc1cccc(CC2CCCN2)c1 (stereo not given) | 17 | – | – | 0.708 | > 10 | 1 | 0.501 | > 10 | 4.44 | –
CCS(=O)(=O)Nc1cccc(Cc2c[nH]cn2)c1C | 69 | 202 | – | 0.129 | 8.13 | 8 | 1 | 60 | – | 5.6
CS(=O)(=O)Nc1ccc(F)c2c1CCCC2c1c[nH]cn1 (stereo not given) | 64 | 632 | – | – | > 10 | 10 | – | > 32 | 5.31 | 1
CCS(=O)(=O)Nc1cccc(CC2CN=CN2)c1 (stereo not given) | – | – | – | > 10 | 10 | – | 6.46 | – | – | –
CCS(=O)(=O)Nc1cc(F)cc2c1CCCC2c1c[nH]cn1 (stereo not given) | – | – | – | 0.0832 | > 10 | 44 | 3.63 | > 121 | – | –
CCS(=O)(=O)Nc1cc(C2CCCCC2)cc2c1CCCC2c1c[nH]cn1 (stereo not given) | – | – | – | – | – | 2 | – | 3 | – | –
Cn1cncc1C1CCCc2c(NS(C)(=O)=O)cccc21 (stereo not given) | – | – | – | > 10 | > 10 | – | > 10 | – | – | –
O=S(=O)(Nc1cccc2c1CCCC2c1c[nH]cn1)C1CC1 (stereo not given) | 51 | – | – | 0.537 | > 10 | 5 | 2.69 | > 19 | 5.25 | –
CCS(=O)(=O)Nc1cccc(NC2=NCCN2)c1 | – | – | – | 2.95 | > 10 | < 0.04 | 0.355 | > 3 | – | –
CCS(=O)(=O)Nc1cccc2c1COC2c1c[nH]cn1 (stereo not given) | – | – | – | – | > 10 | 10 | > 10 | 10 | – | –
CC(c1cccc(NS(C)(=O)=O)c1)c1c[nH]cn1 (stereo not given) | 92 | 234 | – | – | > 10 | 1 | – | 10 | 5.38 | 3.4
CCS(=O)(=O)Nc1cccc2c1CCCC2CNC (stereo not given) | – | – | – | 1.38 | > 10 | > 7 | > 10 | > 7 | – | –
